Assay results: ChEMBL document CHEMBL1148427, “Diastereoselective synthesis and configuration-dependent activity of (3-substituted-cycloalkyl)glycine pyrrolidides and thiazolidides as dipeptidyl peptidase IV inhibitors” (Bioorg Med Chem Lett, 2004)

Legend:
[1] = Inhibitory activity against human aminopeptidase P
Dipeptidyl peptidase 4 = Dipeptidyl peptidase 4 (Homo sapiens, UniProt P27487); test: Inhibitory activity against human recombinant Dipeptidylpeptidase IV
Method in brief: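 Human recombinant enzyme run in a fluorometric assay with Gly-Pro-AMC as substrate. Cleavage releases fluorescent 7-amino-4-methylcoumarin, which is read to give IC50 values.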

Dipeptidyl peptidase 2 = Dipeptidyl peptidase 2 (Homo sapiens, UniProt Q9UHL4); test: Inhibitory activity against human quiescent cell proline dipeptidase
Prolyl endopeptidase = target: T1, Prolyl endopeptidase (Homo sapiens, UniProt P48147); test: Inhibitory activity against human prolylendopeptidase
T1 sequence (P48147 whole entry): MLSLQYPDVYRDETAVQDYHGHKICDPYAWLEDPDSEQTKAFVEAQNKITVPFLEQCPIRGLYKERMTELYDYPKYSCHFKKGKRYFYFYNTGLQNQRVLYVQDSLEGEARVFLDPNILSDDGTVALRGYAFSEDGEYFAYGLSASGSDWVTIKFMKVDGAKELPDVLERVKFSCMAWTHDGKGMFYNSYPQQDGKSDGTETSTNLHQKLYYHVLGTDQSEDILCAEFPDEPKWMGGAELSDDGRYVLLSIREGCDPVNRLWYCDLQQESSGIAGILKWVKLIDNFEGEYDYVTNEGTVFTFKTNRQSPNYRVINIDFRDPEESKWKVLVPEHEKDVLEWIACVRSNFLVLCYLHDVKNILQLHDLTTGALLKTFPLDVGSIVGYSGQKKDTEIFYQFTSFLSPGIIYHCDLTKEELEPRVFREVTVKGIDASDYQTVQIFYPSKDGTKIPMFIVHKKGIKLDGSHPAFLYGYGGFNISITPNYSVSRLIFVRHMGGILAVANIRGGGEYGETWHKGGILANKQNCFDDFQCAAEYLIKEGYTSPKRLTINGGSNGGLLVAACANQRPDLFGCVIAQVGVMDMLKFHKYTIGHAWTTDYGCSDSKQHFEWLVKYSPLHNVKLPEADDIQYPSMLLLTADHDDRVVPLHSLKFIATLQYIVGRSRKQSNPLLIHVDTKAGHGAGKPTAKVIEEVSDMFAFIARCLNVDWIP

Sequence of Dipeptidyl peptidase 4 (P27487 whole entry): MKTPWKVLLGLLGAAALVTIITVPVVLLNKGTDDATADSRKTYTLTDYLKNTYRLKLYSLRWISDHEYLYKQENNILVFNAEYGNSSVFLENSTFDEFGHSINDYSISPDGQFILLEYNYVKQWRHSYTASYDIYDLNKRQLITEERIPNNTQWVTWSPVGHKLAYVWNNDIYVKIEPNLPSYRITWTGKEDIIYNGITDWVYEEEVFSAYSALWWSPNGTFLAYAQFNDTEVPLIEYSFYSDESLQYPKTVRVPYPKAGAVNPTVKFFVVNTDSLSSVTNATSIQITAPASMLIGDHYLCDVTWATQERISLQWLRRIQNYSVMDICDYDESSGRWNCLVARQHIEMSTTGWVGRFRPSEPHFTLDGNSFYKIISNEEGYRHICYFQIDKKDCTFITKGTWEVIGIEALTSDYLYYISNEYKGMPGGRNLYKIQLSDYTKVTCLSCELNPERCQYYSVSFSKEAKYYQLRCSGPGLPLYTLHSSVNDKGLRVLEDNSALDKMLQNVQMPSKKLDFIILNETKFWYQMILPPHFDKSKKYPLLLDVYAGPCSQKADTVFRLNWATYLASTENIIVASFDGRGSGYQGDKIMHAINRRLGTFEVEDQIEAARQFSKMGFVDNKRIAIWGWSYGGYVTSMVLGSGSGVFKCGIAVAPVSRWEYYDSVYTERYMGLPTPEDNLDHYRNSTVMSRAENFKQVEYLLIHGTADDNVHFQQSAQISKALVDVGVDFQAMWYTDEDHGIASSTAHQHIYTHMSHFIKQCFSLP

Compound | IC50 [1] | IC50 (Dipeptidyl peptidase 4) | IC50 (Dipeptidyl peptidase 2) | IC50 (Prolyl endopeptidase)
N[C@H](C(=O)N1CCCC1)[C@H]1CC[C@H](NS(=O)(=O)c2ccc(C(=O)O)cc2)C1 | > 100 µM | 0.072 µM | 12 µM | 
N[C@H](C(=O)N1CCCC1)[C@@H]1CC[C@H](NC(=O)Nc2cccc3ccccc23)C1 | > 100 µM | 0.44 µM | 1.3 µM | 
N[C@@H](C(=O)N1CCSC1)[C@H]1CC[C@@H](OC(=O)Nc2cccc(F)c2)C1 | > 100 µM | 1.2 µM | 0.54 µM | > 100 µM
N[C@H](C(=O)N1CCCC1)[C@H]1CC[C@@H](OC(=O)Nc2ccccc2-c2ccccc2)C1 | > 100 µM | 3.9 µM | 0.87 µM | 
N[C@H](C(=O)N1CCCC1)[C@@H]1CC[C@@H](NC(=O)Nc2cccc3ccccc23)C1 | > 100 µM | 0.094 µM | 0.43 µM | 
N[C@H](C(=O)N1CCCC1)[C@H]1CC[C@@H](NC(=O)c2cccc3ccccc23)C1 | > 100 µM | 0.23 µM | 0.99 µM | 
N[C@H](C(=O)N1CCCC1)[C@H]1CC[C@H](NS(=O)(=O)c2ccc(S(N)(=O)=O)cc2)C1 | > 100 µM | 0.083 µM | 0.022 µM | 
CS(=O)(=O)c1ccc(S(=O)(=O)N[C@@H]2CC[C@@H]([C@H](N)C(=O)N3CCCC3)C2)cc1 | > 100 µM | 0.013 µM | 1.6 µM | > 100 µM
CS(=O)(=O)c1ccc(S(=O)(=O)N[C@H]2CC[C@H]([C@H](N)C(=O)N3CCCC3)C2)cc1 | > 100 µM | 0.13 µM | 19 µM | > 100 µM
N[C@H](C(=O)N1CCSC1)[C@H]1CC[C@H](NC(=O)c2cccc3ccccc23)C1 | > 100 µM | 0.047 µM | 0.24 µM | 1.4 µM
N[C@H](C(=O)N1CCCC1)[C@@H]1CC[C@H](NS(=O)(=O)c2ccc(S(N)(=O)=O)cc2)C1 | > 100 µM | 0.25 µM | 3.1 µM | 
N[C@H](C(=O)N1CCCC1)[C@@H]1CC[C@@H](NS(=O)(=O)c2ccc(OC(F)(F)F)cc2)C1 | > 100 µM | 0.17 µM | 1.7 µM | > 100 µM
N[C@@H](C(=O)N1CCSC1)[C@H]1CC[C@@H](OC(=O)Nc2cccc3ccccc23)C1 | > 100 µM | 1.7 µM | 0.11 µM | 
O=C(N[C@H](C(=O)N1CCCC1)[C@@H]1CC[C@H](O)C1)OCc1ccccc1 | > 100 µM |  |  | 
N[C@H](C(=O)N1CCCC1)[C@@H]1CC[C@@H](NS(=O)(=O)c2ccc(S(N)(=O)=O)cc2)C1 | > 100 µM | 0.046 µM | 2.3 µM | 
N[C@H](C(=O)N1CCCC1)[C@H]1CC[C@@H](OC(=O)Nc2ccc(I)cc2)C1 | > 100 µM | 0.66 µM | 0.16 µM | 
N[C@H](C(=O)N1CCCC1)[C@H]1CC[C@@H](NS(=O)(=O)c2ccc(OC(F)(F)F)cc2)C1 | > 100 µM | 0.55 µM | 0.75 µM | > 100 µM
N[C@H](C(=O)N1CCCC1)[C@@H]1CC[C@H](OC(=O)Nc2ccc(I)cc2)C1 | > 100 µM | 0.67 µM | 0.25 µM | 
N[C@H](C(=O)N1CCCC1)[C@H]1CCC[C@@H](OC(=O)Nc2ccc(I)cc2)C1 | > 100 µM | 0.11 µM | 0.42 µM | 27 µM
N[C@H](C(=O)N1CCCC1)[C@H]1CCC[C@H](O)C1 | > 100 µM | 0.29 µM | 40 µM | > 100 µM
CS(=O)(=O)c1ccccc1S(=O)(=O)N[C@H]1CC[C@H]([C@H](N)C(=O)N2CCCC2)C1 | > 100 µM | 0.15 µM | 1 µM | > 100 µM
N[C@H](C(=O)N1CCCC1)[C@H]1CC[C@@H](NC(=O)Nc2cccc3ccccc23)C1 | > 100 µM | 0.11 µM | 0.27 µM | 
O=C(N[C@H](C(=O)N1CCCC1)[C@@H]1CC[C@@H](OC(=O)c2ccc([N+](=O)[O-])cc2)C1)OCc1ccccc1 | > 100 µM |  |  | 
N[C@H](C(=O)N1CCCC1)[C@@H]1CC[C@@H](NS(=O)(=O)c2ccc(C(=O)O)cc2)C1 | > 100 µM | 0.11 µM | 5 µM | 
N[C@H](C(=O)N1CCCC1)[C@@H]1CC[C@@H](OC(=O)Nc2ccc(I)cc2)C1 | > 100 µM | 0.11 µM | 0.82 µM | 
O=C(N[C@H](C(=O)N1CCCC1)[C@@H]1CC[C@@H](O)C1)OCc1ccccc1 | > 100 µM |  |  | 
N[C@H](C(=O)N1CCCC1)[C@H]1CC[C@H](OC(=O)Nc2ccc(I)cc2)C1 | > 100 µM | 0.18 µM | 0.26 µM | 
N[C@H](C(=O)N1CCCC1)[C@H]1CC[C@H](NS(=O)(=O)c2ccc(S(=O)(=O)C(F)(F)F)cc2)C1 | > 100 µM | 0.22 µM | 0.11 µM | 

Second part, the compound after the results:

IC50 [1] | IC50 (Dipeptidyl peptidase 4) | IC50 (Dipeptidyl peptidase 2) | IC50 (Prolyl endopeptidase) | Compound
> 100 µM |  |  |  | COC1=N[C@H](C(C)C)C(OC)=N[C@H]1[C@H]1CC[C@@H](O)C1
> 100 µM | 0.083 µM | 0.22 µM |  | COc1ccc(NC(=O)O[C@@H]2CCC[C@H]([C@H](N)C(=O)N3CCSC3)C2)cc1
> 100 µM |  |  |  | COC1=N[C@H](C(C)C)C(OC)=N[C@H]1[C@H]1CCC(=O)C1
> 100 µM |  |  |  | COC1=N[C@@H](C(C)C)C(OC)=NC1
> 100 µM |  |  |  | COC(=O)[C@H](NC(=O)OC(C)(C)C)[C@H]1CC[C@@H](O)C1
> 100 µM | 0.42 µM | 0.44 µM |  | COc1ccc(NC(=O)O[C@H]2CCC[C@H]([C@H](N)C(=O)N3CCSC3)C2)cc1
> 100 µM | 0.18 µM | 2.5 µM | > 100 µM | COc1ccc(NC(=O)O[C@@H]2CCC[C@H]([C@H](N)C(=O)N3CCCC3)C2)cc1
> 100 µM |  |  |  | COC1=N[C@H](C(C)C)C(OC)=N[C@H]1[C@H]1CC[C@H](O)C1
> 100 µM | 1.1 µM | 0.63 µM |  | COc1ccc(NC(=O)O[C@@H]2CC[C@H]([C@H](N)C(=O)N3CCCC3)C2)cc1
> 100 µM | 0.27 µM | 1.4 µM |  | COc1ccc(NC(=O)O[C@H]2CC[C@H]([C@H](N)C(=O)N3CCCC3)C2)cc1
> 100 µM |  |  |  | COC1=N[C@H]([C@@H]2CC[C@H](O)C2)C(OC)=N[C@H]1C(C)C
> 100 µM |  |  |  | COC1=N[C@H](C(C)C)C(OC)=NC1
> 100 µM |  |  |  | COC(=O)[C@@H](NC(=O)OCc1ccccc1)[C@@H]1CC[C@H](O)C1
> 100 µM |  |  |  | COC(=O)[C@@H](NC(=O)OC(C)(C)C)[C@H]1CC[C@@H](O)C1
> 100 µM | 0.11 µM | 0.053 µM |  | CN(C)S(=O)(=O)c1ccc(S(=O)(=O)N[C@H]2CC[C@H]([C@H](N)C(=O)N3CCCC3)C2)cc1
> 100 µM |  |  |  | COC1=N[C@H](C(C)C)C(OC)=N[C@H]1[C@H]1CCCC(O)C1 (stereo partly drawn)
> 100 µM |  |  |  | COC(=O)[C@H](NC(=O)OCc1ccccc1)[C@@H]1CC[C@H](O)C1
> 100 µM | 0.28 µM | 0.014 µM |  | N[C@H](C(=O)N1CCSC1)[C@H]1CC[C@@H](OC(=O)Nc2ccc(Cl)c(Cl)c2)C1
> 100 µM | 0.24 µM | 0.043 µM |  | COc1ccc(NC(=O)O[C@@H]2CC[C@H]([C@H](N)C(=O)N3CCSC3)C2)cc1
